Laboratory results as given in ChEMBL document CHEMBL1955763, “Antimicrobial activity of sulfonamides containing 5-chloro-2-hydroxybenzaldehyde and 5-chloro-2-hydroxybenzoic acid scaffold” (Eur J Med Chem, 2012).
Converted amounts (≈) assume the structure as drawn.

Tests used:
Staphylococcus aureus [1] = assay: Antibacterial activity against Staphylococcus aureus CCM 4516/08 after 24 hrs by broth microdilution method; assay type: functional; settings: CCM 4516/08, 24 h
How it was run: (§1)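 Microdilution broth method modified from M07-A07, in Mueller-Hinton broth at pH 7.4 (±0.2). Compounds were dissolved in DMSO. Inoculum was made in sterile water to 0.5 McFarland (1.5 × 10⁸ CFU/mL). MIC was taken as IC₉₀, meaning ≥90% growth reduction versus the drug-free control. Growth was read visually and by absorbance at 540 nm.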

HepG2 = assay: Cytotoxicity against human HepG2 cells after 24 hrs by MTS assay; assay type: cell-based; settings: HepG2, 24 h
How it was run: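 Hep G2 human liver cells (passage 3–4), 10 000 per well, in MEM with 1% glutamine, 10% fetal serum and 1% non-essential amino acids. Compounds were added from DMSO at eight increasing concentrations in quadruplicate. Exposure was 24 h at 37 °C in 5% CO₂, then MTS reagent for 1.5 h. Formazan was read at 490 nm and IC₅₀ derived as 50% of control viability.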

Mycobacterium avium [2] = assay: Antimycobacterial activity against isoniazid-, rifampicin-, ofloxacin-, ethambutol-resistant Mycobacterium avium 330/88 after 21 days; assay type: functional; settings: 330/88, 504 h
How it was run: (§2)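 Micromethod in Sula semisynthetic medium, with compounds added as DMSO solutions over a two-fold series from 1000 down to 1. Inoculum for M. avium 330/88 was a 10⁻⁵ dilution. Plates were incubated at 37 °C and MIC was read after 14 and 21 days.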

Staphylococcus aureus [3] = assay: Antibacterial activity against methicillin-resistant Staphylococcus aureus H 5996/08 after 24 hrs by broth microdilution method; assay type: functional; settings: H 5996/08, 24 h; how it was run: as §1
[4] = Selectivity ratio of IC50 for human HepG2 cell sto MIC90 for Staphylococcus aureus CCM 4516/08; assay type: functional
[5] = tested on: Mycobacterium tuberculosis; assay: Antimycobacterial activity against Mycobacterium tuberculosis H37Rv 331/88 after 14 days; assay type: functional; settings: H37Rv 331/88, 336 h
[6] = tested on: Staphylococcus epidermidis; assay: Antibacterial activity against methicillin-resistant Staphylococcus epidermidis H 6966/08 after 24 hrs by broth microdilution method; assay type: functional; settings: H 6966/08, 24 h; how it was run: as §1
[7] = Selectivity ratio of IC50 for human HepG2 cell sto MIC100 for Mycobacterium kansasii 6509/96; assay type: functional
Mycobacterium kansasii [8] = assay: Antimycobacterial activity against Mycobacterium kansasii 6509/96 after 14 days; assay type: functional; settings: 6509/96, 336 h
How it was run: (§3)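 Micromethod MIC in Sula semisynthetic medium, with compounds added as DMSO solutions at […]. Incubation at 37 °C. Inocula: M. kansasii 235/80 at dilution 10⁻⁴, clinical isolate 6509/96 at 10⁻⁵.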

Mycobacterium kansasii [9] = assay: Antimycobacterial activity against Mycobacterium kansasii 235/80 after 21 days; assay type: functional; settings: 235/80, 504 h; how it was run: as §3
Mycobacterium kansasii [10] = assay: Antimycobacterial activity against Mycobacterium kansasii 235/80 after 7 days; assay type: functional; settings: 235/80, 168 h; how it was run: as §3
Mycobacterium kansasii [11] = assay: Antimycobacterial activity against Mycobacterium kansasii 6509/96 after 21 days; assay type: functional; settings: 6509/96, 504 h; how it was run: as §3
Trichosporon asahii = assay: Antifungal activity against Trichosporon asahii 1188 after 24 hrs by broth microdilution method; assay type: functional; settings: Trichosporon asahii, 1188, 24 h
How it was run: (§4)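 Microdilution broth per CLSI M27-A3 (yeasts) or M38-A2 (moulds) in RPMI 1640 with glutamine, buffered to pH 7.0 with 0.165 mol MOPS. Compounds were in DMSO. Final inoculum was 5 × 10³ ± 0.2 CFU/mL. Other conditions matched the antibacterial assay, with MIC as IC₉₀ read visually and at 540 nm. Determined twice, in duplicate.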

Klebsiella pneumoniae [12] = assay: Antibacterial activity against Klebsiella pneumoniae D 11750/08 after 24 hrs by broth microdilution method; assay type: functional; settings: D 11750/08, 24 h
How it was run: (§5)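 Broth microdilution modified from standard M07-A07 in Mueller-Hinton broth at pH 7.4 (±0.2). Compounds were dissolved in DMSO. Inoculum in sterile water was adjusted to 0.5 McFarland (1.5 × 10⁸ CFU/mL). MIC was taken as IC₉₀, i.e. ≥90% growth reduction versus control, read visually and spectrophotometrically at 540 nm.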

Lichtheimia corymbifera = assay: Antifungal activity against Absidia corymbifera 272 after 24 hrs by broth microdilution method; assay type: functional; settings: Lichtheimia corymbifera, 272, 24 h; how it was run: as §4
Mycobacterium kansasii [13] = assay: Antimycobacterial activity against Mycobacterium kansasii 235/80 after 14 days; assay type: functional; settings: 235/80, 336 h; how it was run: as §3
Nakaseomyces glabratus = assay: Antifungal activity against Candida glabrata 20/I after 24 hrs by broth microdilution method; assay type: functional; how it was run: as §4
[14] = tested on: Mycobacterium tuberculosis; assay: Antimycobacterial activity against Mycobacterium tuberculosis H37Rv 331/88 after 21 days; assay type: functional; settings: H37Rv 331/88, 504 h; how it was run: as §2
[15] = tested on: Trichophyton mentagrophytes; assay: Antifungal activity against Trichophyton mentagrophytes 445 after 24 hrs by broth microdilution method; assay type: functional; settings: Trichophyton mentagrophytes, 445, 24 h
Candida albicans = assay: Antifungal activity against Candida albicans ATCC 44857 after 24 hrs by broth microdilution method; assay type: functional; settings: ATCC 44857, 24 h; how it was run: as §4
Mycobacterium kansasii [16] = assay: Antimycobacterial activity against Mycobacterium kansasii 6509/96 after 7 days; assay type: functional; settings: 6509/96, 168 h; how it was run: as §3
Klebsiella pneumoniae [17] = assay: Antibacterial activity against ESBL-positive Klebsiella pneumoniae J 14368/08 after 24 hrs by broth microdilution method; assay type: functional; settings: J 14368/08, 24 h; how it was run: as §5
[18] = tested on: Staphylococcus epidermidis; assay: Antibacterial activity against methicillin-resistant Staphylococcus epidermidis H 6966/08 after 48 hrs by broth microdilution method; assay type: functional; settings: H 6966/08, 48 h; how it was run: as §1
Pichia kudriavzevii = assay: Antifungal activity against Candida krusei E58 after 24 hrs by broth microdilution method; assay type: functional; settings: E58, 24 h; how it was run: as §4
Escherichia coli = assay: Antibacterial activity against Escherichia coli CCM 4517 after 24 hrs by broth microdilution method; assay type: functional; settings: CCM 4517, 24 h; how it was run: as §5
Pseudomonas aeruginosa = assay: Antibacterial activity against Pseudomonas aeruginosa CCM 1961 after 24 hrs by broth microdilution method; assay type: functional; settings: CCM 1961, 24 h; how it was run: as §5
Mycobacterium avium [19] = assay: Antimycobacterial activity against isoniazid-, rifampicin-, ofloxacin-, ethambutol-resistant Mycobacterium avium 330/88 after 14 days; assay type: functional; settings: 330/88, 336 h; how it was run: as §2
[20] = Selectivity ratio of IC50 for human HepG2 cell sto MIC100 for Mycobacterium kansasii 235/80; assay type: functional
Candida tropicalis = assay: Antifungal activity against Candida tropicalis 156 after 24 hrs by broth microdilution method; assay type: functional; settings: Candida tropicalis, 156, 24 h; how it was run: as §4
Staphylococcus aureus [21] = assay: Antibacterial activity against methicillin-resistant Staphylococcus aureus H 5996/08 after 48 hrs by broth microdilution method; assay type: functional; settings: H 5996/08, 48 h; how it was run: as §1
Staphylococcus aureus [22] = assay: Antibacterial activity against Staphylococcus aureus CCM 4516/08 after 48 hrs by broth microdilution method; assay type: functional; settings: CCM 4516/08, 48 h; how it was run: as §5
Aspergillus fumigatus = assay: Antifungal activity against Aspergillus fumigatus 231 after 24 hrs by broth microdilution method; assay type: functional; settings: Aspergillus fumigatus, 231, 24 h; how it was run: as §4

Structure (SMILES)	MIC (Staphylococcus aureus [1]) [µM]	MIC (Mycobacterium avium [2]) [µM]	MIC (Staphylococcus aureus [3]) [µM]	MIC [5] [µM]	MIC [6] [µM]	MIC (Mycobacterium kansasii [8]) [µM]	MIC (Mycobacterium kansasii [9]) [µM]	MIC (Mycobacterium kansasii [10]) [µM]	MIC (Mycobacterium kansasii [11]) [µM]	MIC (Trichosporon asahii) [µM]	MIC (Lichtheimia corymbifera) [µM]	MIC (Mycobacterium kansasii [13]) [µM]	MIC (Nakaseomyces glabratus) [µM]	MIC [14] [µM]	MIC [15] [µM]	MIC (Mycobacterium kansasii [16]) [µM]	MIC [18] [µM]	MIC (Mycobacterium avium [19]) [µM]	MIC (Staphylococcus aureus [21]) [µM]	MIC (Staphylococcus aureus [22]) [µM]	other results
O=S(=O)(Nc1nccs1)c1ccc(/N=C/c2cc(Cl)ccc2O)cc1	31.2 (≈ 12.3 µg/mL)	125 (≈ 49.2 µg/mL)	31.2 (≈ 12.3 µg/mL)	32 (≈ 12.6 µg/mL)	> 500	2 (≈ 0.788 µg/mL)	4 (≈ 1.58 µg/mL)	2 (≈ 0.788 µg/mL)	2 (≈ 0.788 µg/mL)	> 125	> 125	4 (≈ 1.58 µg/mL)	> 125	62.5 (≈ 24.6 µg/mL)	> 125	2 (≈ 0.788 µg/mL)	> 500	62.5 (≈ 24.6 µg/mL)	31.2 (≈ 12.3 µg/mL)	31.2 (≈ 12.3 µg/mL)	IC50 (HepG2): 313 µM; Ratio [4]: 10; Ratio [7]: 78.2; MIC (Klebsiella pneumoniae [12]): 500 µM (≈ 197 µg/mL); MIC (Candida albicans): > 125 µM; MIC (Klebsiella pneumoniae [17]): 500 µM (≈ 197 µg/mL); MIC (Pichia kudriavzevii): > 125 µM; MIC (Escherichia coli): 500 µM (≈ 197 µg/mL); MIC (Pseudomonas aeruginosa): ≥ 500 µM; Ratio [20]: 78.2; MIC (Candida tropicalis): > 125 µM; MIC (Aspergillus fumigatus): > 125 µM
O=C(Nc1ccc(S(=O)(=O)Nc2nccs2)cc1)c1cc(Cl)ccc1O	> 125	250 (≈ 102 µg/mL)	> 125	250 (≈ 102 µg/mL)	> 125	8 (≈ 3.28 µg/mL)	16 (≈ 6.56 µg/mL)	8 (≈ 3.28 µg/mL)	8 (≈ 3.28 µg/mL)	> 125	> 125	16 (≈ 6.56 µg/mL)	> 125	250 (≈ 102 µg/mL)	> 125	8 (≈ 3.28 µg/mL)	> 125	250 (≈ 102 µg/mL)	> 125	> 125	MIC (Candida albicans): > 125 µM; MIC (Pichia kudriavzevii): > 125 µM; MIC (Candida tropicalis): > 125 µM; MIC (Aspergillus fumigatus): > 125 µM
Cc1cc(NS(=O)(=O)c2ccc(/N=C/c3cccc(Cl)c3)cc2)no1	31.2 (≈ 11.7 µg/mL)	62.5 (≈ 23.5 µg/mL)	31.2 (≈ 11.7 µg/mL)	62.5 (≈ 23.5 µg/mL)	> 500	4 (≈ 1.5 µg/mL)	8 (≈ 3.01 µg/mL)	4 (≈ 1.5 µg/mL)	4 (≈ 1.5 µg/mL)	500 (≈ 188 µg/mL)	500 (≈ 188 µg/mL)	8 (≈ 3.01 µg/mL)	500 (≈ 188 µg/mL)	125 (≈ 47 µg/mL)	500 (≈ 188 µg/mL)	4 (≈ 1.5 µg/mL)	> 500	32 (≈ 12 µg/mL)	62.5 (≈ 23.5 µg/mL)	62.5 (≈ 23.5 µg/mL)	MIC (Candida albicans): 500 µM (≈ 188 µg/mL); MIC (Pichia kudriavzevii): 500 µM (≈ 188 µg/mL); MIC (Candida tropicalis): 500 µM (≈ 188 µg/mL); MIC (Aspergillus fumigatus): 500 µM (≈ 188 µg/mL)
Cc1cc(NS(=O)(=O)c2ccc(NC(=O)c3cccc(Cl)c3)cc2)no1	> 500	500 (≈ 196 µg/mL)	> 500	500 (≈ 196 µg/mL)	> 500	8 (≈ 3.13 µg/mL)	8 (≈ 3.13 µg/mL)	2 (≈ 0.784 µg/mL)	8 (≈ 3.13 µg/mL)	500 (≈ 196 µg/mL)	500 (≈ 196 µg/mL)	8 (≈ 3.13 µg/mL)	500 (≈ 196 µg/mL)	500 (≈ 196 µg/mL)	500 (≈ 196 µg/mL)	8 (≈ 3.13 µg/mL)	> 500	500 (≈ 196 µg/mL)	> 500	> 500	MIC (Candida albicans): 500 µM (≈ 196 µg/mL); MIC (Pichia kudriavzevii): 500 µM (≈ 196 µg/mL); MIC (Candida tropicalis): 500 µM (≈ 196 µg/mL); MIC (Aspergillus fumigatus): 500 µM (≈ 196 µg/mL)
O=C(Nc1ccc(S(=O)(=O)Nc2ncccn2)cc1)c1cc(Cl)ccc1O	125 (≈ 50.6 µg/mL)	62.5 (≈ 25.3 µg/mL)	31.2 (≈ 12.7 µg/mL)	125 (≈ 50.6 µg/mL)	> 500	8 (≈ 3.24 µg/mL)	16 (≈ 6.48 µg/mL)	4 (≈ 1.62 µg/mL)	8 (≈ 3.24 µg/mL)			8 (≈ 3.24 µg/mL)		250 (≈ 101 µg/mL)		4 (≈ 1.62 µg/mL)	> 500	62.5 (≈ 25.3 µg/mL)	31.2 (≈ 12.7 µg/mL)	125 (≈ 50.6 µg/mL)	
